Assay outcomes (PubChem)
Compounds with a hit are over-represented: about 1.8% of the library has one in this group of screens.
CHRM4 antagonist: human M4 muscarinic receptor antagonists, primary screen, CHO cells, Fluo-8 calcium fluorescence; hit rate 0.73% among 360,000; CHO-hM4 cells, ACh EC80; AID 624125, 2012; inhibition, % at 3 µM;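 active = inhibition above its plate's cutoff, the mean inhibition of sample wells plus 3 SD, cut at about 27% in these data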
Target sequence (P08173 whole entry, looked up): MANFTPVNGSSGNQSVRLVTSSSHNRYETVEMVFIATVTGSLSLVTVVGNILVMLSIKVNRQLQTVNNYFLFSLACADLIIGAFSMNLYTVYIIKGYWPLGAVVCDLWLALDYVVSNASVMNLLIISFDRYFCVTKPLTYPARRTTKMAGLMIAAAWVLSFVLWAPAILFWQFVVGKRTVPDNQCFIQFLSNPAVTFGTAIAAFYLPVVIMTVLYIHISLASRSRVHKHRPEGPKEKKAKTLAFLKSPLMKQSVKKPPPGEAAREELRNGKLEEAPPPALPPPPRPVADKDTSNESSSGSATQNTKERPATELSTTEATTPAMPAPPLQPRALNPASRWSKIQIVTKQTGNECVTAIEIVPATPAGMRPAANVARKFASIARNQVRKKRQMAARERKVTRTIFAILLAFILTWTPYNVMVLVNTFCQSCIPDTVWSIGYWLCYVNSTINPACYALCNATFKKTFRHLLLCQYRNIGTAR
CHRM5 agonist: human M5 muscarinic receptor agonists, primary screen, CHO-K1 cells, Fluo-8 calcium fluorescence; hit rate 0.19% among 360,000; Muscarinic acetylcholine receptor M5 (Homo sapiens), P08912; AID 624037, 2012; activation, % at 3 µM; CHO-K1 hM5 cells; 0% DMSO wells, 100% maximal acetylcholine response;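 active = activation above the run's mean over test compounds plus 3 SD, cut at about 23% in these data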;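 note: signal is peak over basal fluorescence ratio across the kinetic read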
M5 PAM: human M5 muscarinic receptor positive allosteric modulators, primary screen, CHO-K1 cells, Fluo-8 calcium fluorescence; activation, % at 3 µM; hit rate 0.3% among 360,000; CHO-K1 hM5, ACh EC20 PAM; 0% = ACh EC20, 100% = ACh EC100; Muscarinic acetylcholine receptor M5 (Homo sapiens), P08912;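 active = activation above the run cutoff, the mean activation of all test compounds plus 3 SD, cut at about 18% in these data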
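Assay system – human M5 receptor in CHO-K1 cells · Read-out – % activation, ACh-normalized · Technique – Fluo-8 calcium fluorescence · Dosing – single-point, 3 µM nominal · Incubation – Fluo-8 loading 80 min at 37 °C plus 30 min room temperature · Repeats – singlicate, one well per test compound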
CHRM5 antagonist: human M5 muscarinic receptor antagonists, primary screen, CHO cells, Fluo-8 calcium fluorescence | CHO-hM5 cells, ACh EC80 | inhibition, % at 3 µM | hit rate 0.59% among 360,000;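 active = inhibition above a per-plate cutoff, the mean of that plate's test compounds plus 3 SD, cut at about 27% in these data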
M4 PAM: human M4 muscarinic receptor positive allosteric modulators, primary screen, CHO-K1 cells, Fluo-8 calcium fluorescence; hit rate 0.4% among 360,000; Muscarinic acetylcholine receptor M4 (Homo sapiens), P08173; activation, % at 3 µM; CHO-K1 hM4/Gqi5, ACh EC20; 0% = ACh EC20, 100% = maximal ACh; AID 624126, 2012;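 active = activation above its plate's cutoff, the mean activation of sample wells plus 3 SD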
M4 ag: human M4 muscarinic receptor agonists, primary screen, CHO-K1 cells, Fluo-8 calcium fluorescence; Muscarinic acetylcholine receptor M4 (Homo sapiens), P08173; CHO-K1 hM4/Gqi5; vehicle 0%, full acetylcholine response 100%; activation, % at 3 µM; hit rate 0.14% among 360,000;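 active = activation above the run mean over all test wells plus 3 SD, cut at about 32% in these data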;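 note: peak over basal fluorescence ratio per well then scaled between controls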
Numbers stand for hits; – = inactive; ! = not active in a repeat.

SMILES | CHRM4 antagonist | CHRM5 agonist | M5 PAM | CHRM5 antagonist | M4 PAM | M4 ag
COc1ccc(Cl)cc1NC(=O)NN1CCN(C)CC1 | – | – | – | – | – | –
O=C(Nc1nc2ccccc2s1)C1CCN(S(=O)(=O)c2cc([N+](=O)[O-])ccc2Cl)CC1 | 33 | – | – | 39 | – | –
O=c1[nH]cnc2c1ccn2C1OC(CO)C(O)C1O (centres undefined) | – | – | – | – | – | –
O=C(NCc1ccccc1)c1ccc(CN2CCC(Cc3ccccc3)CC2)cc1 | – | – | – | – | – | –
CCCCCCn1c(=O)n2n(c1=O)C[C@]1(OC(=O)NCc3ccco3)CN(S(=O)(=O)c3ccc(C)cc3)C[C@]1(O)C2 | – | – | – | – | – | –
Cc1ccc(C)n1-c1ccc(C(=O)NN)cc1 | – | – | 21 | – | – | –
O=[N+]([O-])c1cccc(SSc2cccc([N+](=O)[O-])c2)c1 | – | 26.2 | – | – | – | –
COCCC(=O)N1CCOCC1c1cc(C(=O)NCc2ccccc2)no1 (centres undefined) | – | – | – | – | – | –
CN(C)C(C)(C)/C=C/C(O)(c1ccccc1)c1ccccc1 | 70 | – | – | 63 | – | –
O=S(=O)([O-])CCC[N+]1(CC#Cc2ccccc2)CCCCC1 | – | – | – | – | – | –
Cc1ccc(Cc2c(C(C)(C)C)nc3cc(C)c(Br)c(C)n23)cc1 | – | – | – | – | – | –
CC(=O)Nc1nc(-c2ccc3c(c2)CC(C)N3C(=O)C2CC2)c(C)s1 (centres undefined) | – | – | – | – | – | –
Cn1c(=O)c2c(nc(Oc3ccc4c(c3)OCO4)n2Cc2ccc(Cl)cc2)n(C)c1=O | – | – | 33.3 | – | – | –
Nc1c(C(=O)CSc2n[nH]c(-c3ccccc3Br)n2)c(=O)[nH]c(=O)n1C1CC1 | – | – | – | – | – | –
NC(N)=N/N=C/c1c(Cl)cccc1Cl | – | 29.2! | – | – | – | –
Cc1ccccc1NC(=S)NN1CCN(C)CC1 | – | – | – | – | 30 | –
CCCCn1nnnc1C(c1cc2ccccc2o1)N1CCN(c2c(C)cccc2C)CC1 (centres undefined) | – | – | – | – | – | –
COc1cccc2c1Oc1ncccc1N(C(=O)CCC(=O)NCc1ccc(C)cc1)C2 | – | – | – | – | – | –
CC(/C=N/n1c(-c2ccc(Cl)cc2)n[nH]c1=S)=C\c1ccco1 | – | – | – | – | – | –
COc1cc2c(cc1OC)-c1cc(OCCN3CCOCC3)nc(=O)n1CC2 | – | – | 24.8 | – | – | –
OC(c1cc(-c2cccc(Cl)c2)nc2ccccc12)C1CCCCN1 (centres undefined) | 37 | – | – | – | – | –
COC1=C(OC)C(=O)C(CCCCCCCCCCO)=C(C)C1=O | 98.5 | – | – | 40.5 | – | –
CC1C(=O)C(C)C(c2ccccc2F)NC1c1ccccc1F (centres undefined) | – | – | – | – | – | –
Cc1c(C(=O)Nc2cccc(F)c2)cnn1-c1ccccc1 | – | – | – | – | – | –
O=C(CN1CCCC1)N1c2ccccc2Sc2ccccc21 | 60.9 | – | – | 59.2 | – | –
SMILES | CHRM4 antagonist | CHRM5 agonist | M5 PAM | CHRM5 antagonist | M4 PAM | M4 ag
O=C(CCCC1=NS(=O)(=O)c2ccccc2N1)N1CCN(c2ccccc2)CC1 | – | – | – | – | – | –
CCc1ccc(N2CC(C)Cn3c2nc2c3c(=O)[nH]c(=O)n2C)cc1 (centres undefined) | – | – | – | – | – | –
Cc1ccccc1Cn1nnc(C(=O)Nc2ccc3c(c2)OCCO3)c1N | – | – | – | – | – | –
NC(=O)C(c1ccccc1)C1CCCC1 (centres undefined) | – | – | – | – | – | –
Cc1ccc(C)n1-c1ccc(C(=O)NCc2ccncc2)cc1 | – | – | – | – | – | –
COc1ccccc1NC(=O)Nc1nc(C(N)Cc2ccc(Cl)cc2)cs1 (centres undefined) | 34.5 | – | – | – | – | 51.5
Cc1cc(C(=O)CSc2nc3ccccc3[nH]2)c(C)n1Cc1ccco1 | – | – | – | 27 | – | –
c1ccc(-c2nnc(-c3ccccc3)nn2)cc1 | – | – | – | – | – | –
CN(C)[C@@H]1CCC[C@H]1OC(=O)C(c1ccccc1)c1ccccc1 | – | – | – | 53 | – | –
COCCCNC(=O)Cn1c(=O)n(CC(=O)NCCc2ccc(OC)c(OC)c2)c(=O)c2sccc21 | – | – | – | – | – | –
O=C(c1ccco1)N1CCN(C(=O)c2cn(-c3ccccc3)nc2-c2ccc(F)cc2)CC1 | – | – | – | – | – | –
CCCCn1nnnc1C(c1ccccc1)N1CCN(c2ccc(C)cc2)CC1 (centres undefined) | – | – | – | – | – | –
COc1ccc(OC)c(NC(=O)c2sc3ncnc(N4CCN(c5ccccn5)CC4)c3c2C)c1 | – | – | – | – | 18.8 | –
COc1cccc(C2C(C(=O)c3cccs3)=C(O)C(=O)N2c2cc(C)on2)c1 (centres undefined) | – | – | 26 | – | – | –
N#C/C(=N\Nc1ccccc1)C(N)=S | – | – | – | – | – | –
CC(C)(C)S(=O)N1Cc2cn(Cc3ccccc3)c(=O)cc2[C@H]1CCO (some centres undefined) | – | – | – | – | – | –
COc1cc2ccccc2nn1 | – | – | – | – | – | –
Oc1ccccc1Cc1c(O)ccc2ccccc12 | – | – | – | – | – | –
Cc1cccc(C(=O)NNC(=S)NC(=O)c2ccccc2)c1 | – | 56.6 | – | – | – | 118.4
CCOC(=O)C1CCCN(CCc2ccccc2)C1 (centres undefined) | 36.7 | – | – | – | – | –
CC1C(=O)NN=C1C(=O)N/N=C\c1ccc(O)cc1O (centres undefined) | – | – | – | – | 28.6 | –
CCc1ncc(CN2CCC(C(=O)Nc3ccc(-n4nc(C)cc4C)cc3)CC2)cn1 | – | – | – | – | – | –
COc1ccc(-n2ncc3c(Nc4cccc(C)c4)ncnc32)cc1 | – | – | – | – | 19 | –
